A selection: hits, their analogues and other compounds. The true share with any hit is near 1.8%.
Scp1 inh: Scp-1 (human) phosphatase inhibition. Recombinant Scp1, phosphopeptide, malachite green phosphate absorbance. inhibition, % at 20 µM. 340,000 tested, 0.88% active. AID 493091;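 active means inhibition above about 50% at 20 µM, limit read from the data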;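 further: plate controls were DMSO wells with enzyme for no effect and wells lacking enzyme for full effect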
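Times: enzyme reaction 45 min at room temperature, colour 5 min, stabilisation 30 min. Material: SCP-1 catalytic fragment, aa 76-261. Medium: Acidic Tris acetate buffer with magnesium and detergent. Signal: colorimetric free-phosphate detection, absorbance 630 nm. Read-out basis: % inhibition of SCP-1 phosphate liberation. Reagent: Phosphorylated 17-residue peptide substrate.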
DNMT1 block: inhibitors of human DNMT1 | P26358 | DNMT1 molecular beacon, Hinp1I cleavage, fluorescence | inhibition (reported as % activation of signal), % at 10 µM | 360,000 tested, 0.83% active | AID 588458; in the data active means inhibition above about 50%
HKDC1 inhibitor: HKDC1 (human) hexokinase inhibition. 340,000 tested, 0.16% active. recombinant HKDC1, G6PDH/diaphorase resazurin coupled fluorescence. Q2TB90. inhibition, % at 20 µM;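 active means inhibition above about 35% when tested at 20 µM, limit read from the data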;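 further: plate controls were DMSO wells with enzyme for no effect and DMSO wells lacking enzyme for full effect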
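test system = in-house recombinant HK5 (HKDC1) enzyme | amount = HKDC1 at 5 µg/mL | control set = DMSO-enzyme wells negative, buffer-substituted wells positive | compound = one dose of 20 µM, 1% DMSO | schedule = reaction time 90 min, room temperature, protected from light | technique = resorufin fluorescence at 613 nm | reagent = glucose with 1 mM ATP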
STEP inh: STEP (human) phosphatase inhibition; 360,000 tested, 0.25% active; recombinant STEP, OMFP fluorogenic substrate, fluorescence; inhibition, % at 20 µM; AID 588621; P54829;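 active means inhibition at 20 µM, scaled per plate between control wells, above about 37%, limit read from the data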;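 further: 0% = DMSO with enzyme and substrate and 100% = substrate only without enzyme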
Target sequence (P54829 whole entry, looked up): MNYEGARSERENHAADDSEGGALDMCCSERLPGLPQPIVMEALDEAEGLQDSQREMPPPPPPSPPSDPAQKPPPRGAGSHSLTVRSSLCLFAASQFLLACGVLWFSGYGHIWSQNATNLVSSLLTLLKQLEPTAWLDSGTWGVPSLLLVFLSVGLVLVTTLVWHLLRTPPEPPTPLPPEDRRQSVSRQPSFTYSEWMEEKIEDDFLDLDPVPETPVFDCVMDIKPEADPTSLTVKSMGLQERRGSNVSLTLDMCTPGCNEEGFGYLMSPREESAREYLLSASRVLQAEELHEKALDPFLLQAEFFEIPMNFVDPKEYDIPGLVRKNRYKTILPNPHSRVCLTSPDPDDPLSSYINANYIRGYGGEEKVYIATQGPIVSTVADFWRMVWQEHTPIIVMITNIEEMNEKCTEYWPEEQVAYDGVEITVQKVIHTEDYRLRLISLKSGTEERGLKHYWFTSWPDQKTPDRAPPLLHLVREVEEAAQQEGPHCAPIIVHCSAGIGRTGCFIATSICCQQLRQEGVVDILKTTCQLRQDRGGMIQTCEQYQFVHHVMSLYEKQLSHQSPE
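System: STEP (striatal-enriched tyrosine phosphatase) enzyme, cell-free; medium: Bis-Tris pH 6.0 buffer with DTT, detergent; dosing: 20 µM, 1% DMSO; times: reaction 20 min, ambient temperature; detection: fluorescence, 480/540 nm; read-out basis: normalized % inhibition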
SUMO1-SIM PPI: SUMO1-SIM interaction modulation | P63165 | SUMO1 binding to a labelled peptide, TR-FRET, 1 h | inhibition, % at 20 µM | 360,000 tested, 0.33% active; in the data active means inhibition above about 37%
LMPTP block: LMPTP (human) inhibition; P24666; 360,000 tested, 0.22% active; recombinant LMPTP-A, OMFP fluorogenic substrate, fluorescence intensity; inhibition, % at 20 µM;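 active means compounds that cut the enzyme signal by at least half of the control window in the single-dose screen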;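 further: plate controls were DMSO wells with enzyme plus substrate for no effect and substrate without enzyme for full effect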
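Test system: LMPTP-A phosphatase enzyme; input: 0.625 nM LMPTP-A final; reagent: OMFP substrate, 400 µM final; compound dosing: 20 µM single dose, 3% DMSO; incubation: 50 min dark incubation at room temperature; measured by: endpoint fluorescence intensity from OMFP dephosphorylation; measure: % inhibition relative to no-enzyme and uninhibited control wells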
Scp1 confirm: Scp-1 (human) inhibition, single-dose confirmed; shares compounds with Scp1 inh; recombinant SCP-1 catalytic domain, phosphate release, malachite green absorbance; inhibition, % at 20 µM; 2,500 tested, 61% active;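 further: plate controls were DMSO with enzyme for no effect and buffer wells lacking enzyme for full effect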
MG interference: colorimetric interference in Scp-1 counter-screen | AID 540313 | 2,500 tested, under 10 active | apparent inhibition (interference), % at 20 µM | Colorimetric interference counterscreen, malachite green absorbance 630 nm | shares compounds with Scp1 inh;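 further: compounds added after enzyme reaction finished so only phosphate colour detection is probed; plate controls were DMSO wells with completed Scp-1 reaction for no effect and substrate wells lacking enzyme for full effect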
Scp1 DSF: binds human Scp-1, shifting its melting temperature | shares compounds with Scp1 inh | Recombinant SCP1, Sypro Orange thermal shift Tm | thermal shift relative to vanadate control, % at 40 µM | 1,500 tested, 25% active;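 active means substances whose mean melting-temperature shift, as a percentage of the reference inhibitor's shift, reaches about 5.3%, limit read from the data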;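 further: 0% = Tm of DMSO wells and 100% = Tm with sodium orthovanadate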
An asterisk follows results filed as active; . = not tested or not shown.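 How the source made its calls, unless noted: active means inhibition of at least 30% at 20 µM; inactive means the rest.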

SMILES | Scp1 inh | DNMT1 block | HKDC1 inhibitor | STEP inh | SUMO1-SIM PPI | LMPTP block | Scp1 confirm | MG interference | others
CCOc1ccccc1NC(=O)C(NCC1(N2CCCCC2)CCCCC1)c1ccccc1 (centres undefined) | 65* | 2 | -4 | 2 | 8 | -1 | -13 | -11
Cc1nc(S/C(=C\c2ccc(OCc3ccccc3Cl)cc2)C(=O)O)n[nH]1 | 11 | -5 | 4 | 2 | 5 | -2 | . | .
CCCCN(C(=O)c1ccc(Cl)c(S(=O)(=O)N2CCOCC2)c1)c1c(N)n(CCC)c(=O)[nH]c1=O | 58* | 7 | -5 | -2 | 1 | -2 | -3 | -11
Cc1ccc(C(=O)N2CCN(S(=O)(=O)c3cc(Br)ccc3Br)CC2)o1 | 68* | 4 | -4 | 2 | 0 | 0 | 19 | 0
COC(=O)c1ccccc1NC(=O)c1noc2c1CCCC2 | -11 | -3 | -6 | -1 | 1 | 1 | . | .
Cn1c(SCC(=O)NCc2ccco2)nnc1-c1ccc(S(=O)(=O)N2CCOCC2)cc1 | 65* | 13 | -10 | 2 | 5 | 0 | 49* | -17 | Scp1 DSF=-4
CC[n+]1ccc(/C=C/c2ccc(N(C)C)cc2)c2ccccc21 | 3 | 1 | 14 | 21 | -51 | 32 | . | .
O=C(OCc1nnc(-c2ccccc2)o1)c1ccc(S(=O)(=O)NCc2ccco2)cc1 | 53* | 19 | 6 | -1 | -1 | 2 | 68* | -11 | Scp1 DSF=5
COc1ccc2c(c1)c(=O)oc1c(C)c(OC(C)C(=O)N[C@@H](Cc3c[nH]c4ccc(O)cc34)C(=O)O)ccc12 (some centres undefined) | 58* | 12 | 8 | -1 | 27 | 3 | 43* | -23 | Scp1 DSF=9.6*
O=C1NC(=S)SC1=Cc1cccs1 | 53* | -1 | 14 | 1 | -9 | 0 | -2 | -12
Cn1ncc(C#N)c1/N=C/N(Cc1ccccc1)Cc1ccccc1 | 73* | -2 | -2 | 1 | 2 | 2 | -20 | -17
O=C(Nc1ccc(NC(=O)c2cccc([N+](=O)[O-])c2)cc1)c1cccc([N+](=O)[O-])c1 | 6 | 4 | 0 | -4 | -21 | 0 | . | .
O=C(C1CCN(S(=O)(=O)c2ccccc2F)CC1)N1CCN(Cc2ccc3c(c2)OCO3)CC1 | 1 | 0 | 1 | -1 | -2 | 0 | . | .
CCN(CC)C(=O)C1=C(C)N(Cc2ccc(C(C)(C)C)cc2)C(=O)C(CC(=O)NC(c2ccccc2)c2ccccc2)C1 (centres undefined) | . | -23 | . | 1 | -3 | 5 | . | .
CC1=CC(C)C2COC(c3ccc[n+](C)c3)C1C2C (centres undefined) | 95* | 2 | 1 | 0 | -5 | -1 | -3 | -10
CCC(=O)Nc1ccc(C(=O)N/N=C/c2cccnc2)cc1 | -3 | -1 | -7 | -10 | -12 | -2 | . | .
CC1=NNC(=O)/C1=C\c1cn(-c2ccccc2)nc1-c1cccs1 | -3 | 4 | 24 | -2 | 3 | 0 | . | .
Cc1nc(N)sc1-c1csc(NCc2ccccc2)n1 | -10 | -38 | 1 | 7 | 11 | 0 | . | .
COc1ccc(S(=O)(=O)NCCC(=O)NC2CCCCC2C)cc1[N+](=O)[O-] (centres undefined) | 56* | 28 | -2 | 9 | -10 | 8 | 46* | -14 | Scp1 DSF=5.3*
O=C1CC(c2ccc(S(=O)(=O)Nc3cc(C(F)(F)F)cc(C(F)(F)F)c3)cc2)CN1 (centres undefined) | -4 | -1 | -7 | -3 | 0 | 2 | -5 | -8
O=c1[nH][nH]c2c1[C@H](c1ccc(Cl)cc1)O[C@H](C1CCCCC1)C2 | . | . | . | . | 4 | -1 | . | .

Compound activity: PubChem BioAssay, Sanford-Burnham Center for Chemical Genomics
